# Reference: PMC2756606 (Organic letters, 2009)
# pKi: −log10 of the molar value. Like-named read-outs stand apart in the source and are kept apart here.
# What was measured:
# δ-opioid receptor = conditions: cited from earlier work
# [1] = biological target: δOR (δ-opioid receptor) in HCT116 colon carcinoma cells engineered to express the δOR (Homo sapiens, UniProt P41143); assay: competitive binding assay, time-resolved fluorescence; conditions: TRF competitive binding; HCT116 cells expressing δOR
# Outline: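 Purified test compounds were run in a competition format on whole HCT116 colon carcinoma cells engineered to express δOR. Ki was derived from a fitted competition curve, with R2 reported for the fit.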
# [2] = tested on: mouse-isolated vas deferens, δ-opioid receptor (antagonism of δ-agonist DPDPE); assay: mouse-isolated vas deferens; type: biochemical; conditions: MVD assay against δ-agonist DPDPE; n=8
# [3] = tested on: HCT116/δOR and parental HCT116 tumors in SCID mice; type: in vivo, mouse; conditions: 10 μg i.v. (tail vein), 15 min post-injection, not shown
molecule,measurement,setting,value
Dmt-Tic-Lys-NH2,pKi,"δ-opioid receptor; reported radioligand binding assays, compared with TRF results",9.15
H-Dmt-Tic-Lys(Ac)-OH,pKi,δ-opioid receptor; δ-receptor affinity in radioligand binding assays,10.33
CC[N+]1=C(C=CC=CC=C2N(CCCCCC(=O)NCCN3C(=O)CC(SCCC(=O)NCCCC[C@H](NC(=O)[C@@H]4Cc5ccccc5CN4C(=O)[C@@H](N)Cc4c(C)cc(O)cc4C)C(=O)O)C3=O)c3ccc(S(=O)(=O)O)cc3C2(C)C)C(C)(C)c2cc(S(=O)(=O)[O-])ccc21 (some centres unmarked) [Ligand 1],affinity of labeled ligand compared with unlabeled counterpart (ligand 6),[1],equipotent to its unlabeled counterpart
same,"inhibitory potency, Ke",[2],0.037 ± 0.009 nM
same,"systemic distribution, fluorescence intensity maps",[3],systemic presence of the compound with high intensity throughout the animal
